The source made the active and inactive calls. The calls are words filed in the database; no cut-off is given here.
Columns and labels:
TGF-beta receptor type-1 = target: T1, TGF-beta receptor type-1 (Homo sapiens, UniProt P36897); assay: Inhibition of recombinant human N-terminal GST-tagged TGFbeta1 receptor (80 to end residues) expressed in baculovirus infected Sf9 insect cells using casein as substrate measured after 2 hrs by ADP-Glo assay
T1 sequence (P36897 whole entry): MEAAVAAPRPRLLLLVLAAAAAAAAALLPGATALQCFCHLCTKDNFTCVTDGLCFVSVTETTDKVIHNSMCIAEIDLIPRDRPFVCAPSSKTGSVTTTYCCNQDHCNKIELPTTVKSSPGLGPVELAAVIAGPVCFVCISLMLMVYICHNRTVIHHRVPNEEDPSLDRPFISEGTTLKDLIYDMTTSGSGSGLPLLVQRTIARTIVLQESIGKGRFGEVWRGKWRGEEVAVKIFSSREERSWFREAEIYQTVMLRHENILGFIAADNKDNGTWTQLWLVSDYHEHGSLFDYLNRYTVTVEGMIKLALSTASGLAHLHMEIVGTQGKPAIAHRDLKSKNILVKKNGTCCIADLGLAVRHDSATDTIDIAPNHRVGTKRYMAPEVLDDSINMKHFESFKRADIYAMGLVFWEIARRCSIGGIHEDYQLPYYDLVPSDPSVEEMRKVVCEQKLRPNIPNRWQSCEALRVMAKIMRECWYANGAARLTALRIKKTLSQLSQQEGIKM

[1] = target: T2, TGF-beta receptor type-1 (Rattus norvegicus) (UniProt P80204); assay: Inhibition of TGFbeta1 receptor in TGFbeta1-stimulated Sprague-Dawley rat cardiac fibroblasts assessed as reduction in Smad3 nuclear translocation at 10 uM measured after 5 mins by Western blot analysis
T2 sequence (whole entry): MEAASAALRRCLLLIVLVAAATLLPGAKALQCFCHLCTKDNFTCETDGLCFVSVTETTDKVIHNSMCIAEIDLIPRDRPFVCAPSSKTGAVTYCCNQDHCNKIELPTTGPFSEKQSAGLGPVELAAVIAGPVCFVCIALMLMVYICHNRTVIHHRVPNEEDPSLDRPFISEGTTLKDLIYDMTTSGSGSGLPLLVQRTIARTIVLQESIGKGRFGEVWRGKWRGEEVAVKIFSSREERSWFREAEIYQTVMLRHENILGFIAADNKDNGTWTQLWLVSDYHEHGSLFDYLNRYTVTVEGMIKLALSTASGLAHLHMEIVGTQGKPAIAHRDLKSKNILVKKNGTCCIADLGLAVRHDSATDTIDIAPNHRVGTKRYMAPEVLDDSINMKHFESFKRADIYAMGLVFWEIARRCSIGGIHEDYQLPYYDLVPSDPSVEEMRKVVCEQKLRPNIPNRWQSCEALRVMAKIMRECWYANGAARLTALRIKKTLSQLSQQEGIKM
How it was run: (§1)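 Primary rat cardiac fibroblasts treated with 10 µM compound plus 10 ng/mL TGFβ1 for 5 min. Nuclear and cytosolic fractions separated with a kit and Smad2/Smad3 measured by Western blot.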

Rattus norvegicus [2] = assay: Antifibrotic activity in abdominal aortic constriction Sprague-Dawley rat model of cardiac fibrosis assessed as reduction in Smad3 phosphorylation in heart at 5 mg/kg, ip administered once daily for 4 weeks measured post-last dose by immunohistochemical analysis; assay type: functional, organism-based
How it was run: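 AAC rats dosed ip daily for 4 weeks, n=8 per group. Phospho-Smad2/3 stained by immunohistochemistry on 4 µm paraffin heart sections. Stained area summed over 6 fields per rat for statistics.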

Rattus norvegicus [3] = assay: Antifibrotic activity in abdominal aortic constriction Sprague-Dawley rat model of cardiac fibrosis assessed as systolic left ventricular anterior wall thickness at 5 mg/kg, ip administered once daily for 4 weeks measured post-last dose by echocardiography (reference value: 3.92 +/- 0.42 mm); assay type: functional
[4] = target: T2, TGF-beta receptor type-1 (Rattus norvegicus); assay: Inhibition of TGFbeta1 receptor in TGFbeta1-stimulated Sprague-Dawley rat cardiac fibroblasts assessed as reduction in Smad2 nuclear translocation at 10 uM measured after 5 mins by Western blot analysis; how it was run: as §1
[5] = target: T2, TGF-beta receptor type-1 (Rattus norvegicus); assay: Inhibition of TGFbeta1 receptor in TGFbeta1-stimulated Sprague-Dawley rat cardiac fibroblasts assessed as reduction in fibronectin expression measured after 12 hrs by Western blot analysis
How it was run: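 Primary rat cardiac fibroblasts (passages 2–4, 3×10^5 per well) treated with compound plus 10 ng/mL TGFβ1 for 12 h; tested at 2.5, 5 and 10 µM. Lysates run on 10% SDS-PAGE (30 µg protein), probed for FN, α-SMA and collagen I/III, and quantified by densitometry against GAPDH. N=3 independent experiments.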

Q: How did the IC50 (TGF-beta receptor type-1) turn out when `C=C(C)[C@@H]1C/C=C(\C)C(=O)CCC2=C[C@@H]1OC2=O` was run?
A: 14.9 nM

Q: And the inhibition [1]?
A: Active

Q: And the Activity (Rattus norvegicus [2])?
A: Active

Q: And the Activity (Rattus norvegicus [3])?
A: 3.46 mm

Q: What about the inhibition [4] of the same compound?
A: Active

Q: What about the inhibition [5] of the same compound?
A: Dose-dependent effect
